PRMT1 inh: PRMT1 methyltransferase inhibitors, primary screen, biochemical, fluorescence polarization; recombinant PRMT1, activity-based probe fluorescence polarization; inhibition, % at 2.79 µM; 370,000 compounds, 1.3% hits;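 active = inhibition above about 21% made by adding two undisclosed values, limit read from the data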
rCAG binder-1: binders of r(CAG) RNA repeats, primary screen, biochemical, fluorescence; r(CAG) RNA repeat, TO-PRO-1 dye displacement fluorescence; inhibition, % at 3 µM; 370,000 compounds, 1.3% hits; AID 651821, 2012;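 active = inhibition above the plate cutoff, the mean of all test compounds on that plate plus 3 SD, cut at about 35% in these data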;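 also: 0% = DMSO alone and 100% = 100 µM mitoxantrone as full dye displacement; higher means more dye released from RNA so lower well fluorescence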
TCR-CD3 inh: inhibitors of human TCR-CD3 interaction, primary screen, biochemical, fluorescence, TAMRA-labeled TCR probe | inhibition, % at 9.4 µM | AID 651800, 2012 | T-cell receptor (TCR) | 360,000 compounds, 0.37% hits; in the data active = inhibition above about 19%;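 also: recombinant mutant TCR 2C K166C tagged with TAMRA read by polarization; 0% = receptor in buffer alone and 100% = receptor with positive control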
SIAE primary: human SIAE inhibitors, primary screen, biochemical, fluorescence polarization, FP-Rh probe, 1536-well HTS; Sialate O-acetylesterase (Homo sapiens), Q9HAT2; SIAE FP-Rh probe binding; inhibition, % at 9.66 µM; 370,000 compounds, 0.69% hits; AID 1053197, 2014;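 active = inhibition above a cutoff: mean of compounds within the control limits plus 3 SD of those, cut at about 17% in these data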;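 also: 0% = plate median of compound wells and 100% = probe without SIAE protein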
HTRA1 inh: HTRA1 serine protease inhibitors, primary screen, biochemical, fluorescence polarization, HTS. Q92743. recombinant HTRA1, FP-rhodamine activity-based probe. inhibition, % at 5.96 µM. 340,000 compounds, 0.5% hits. AID 504803, 2011; in the data active = inhibition above about 36%;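 also: 0% = enzyme with DMSO and 100% = wells lacking enzyme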
Target sequence (Q92743 whole entry, looked up): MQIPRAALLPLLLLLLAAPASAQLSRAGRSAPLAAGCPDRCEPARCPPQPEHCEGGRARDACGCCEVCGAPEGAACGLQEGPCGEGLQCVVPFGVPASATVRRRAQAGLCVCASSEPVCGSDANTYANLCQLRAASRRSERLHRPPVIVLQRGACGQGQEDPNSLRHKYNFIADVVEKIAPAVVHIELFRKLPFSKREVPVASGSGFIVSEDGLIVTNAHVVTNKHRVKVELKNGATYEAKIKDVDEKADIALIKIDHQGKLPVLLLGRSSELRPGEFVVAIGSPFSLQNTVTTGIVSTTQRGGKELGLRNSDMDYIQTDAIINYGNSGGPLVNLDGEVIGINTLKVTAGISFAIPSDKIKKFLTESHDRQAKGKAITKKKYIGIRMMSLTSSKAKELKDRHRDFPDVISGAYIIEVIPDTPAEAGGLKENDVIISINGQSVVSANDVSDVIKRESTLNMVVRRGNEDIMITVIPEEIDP
ABHD4 inh: ABHD4 inhibitors, primary screen, biochemical, fluorescence polarization, mouse; inhibition, % at 8.92 µM; purified mABHD4, FP-Rh probe fluorescence polarization; (Lyso)-N-acylphosphatidylethanolamine lipase (Mus musculus), Q8VD66; 370,000 compounds, 0.54% hits; AID 720543, 2013;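 active = inhibition exceeding the mean over every tested compound plus 3 SD, cut at about 30% in these data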;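 also: 0% = plate median of compound wells and 100% = S159A mutant with DMSO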
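Test system: mABHD4 protein; Read-out basis: % inhibition; Incubation: 45 min + 60 min at 25 °C; Repeats: single replicate; Technique: fluorescence polarization with parallel and perpendicular emission, 525/598 nm; Compound: 8.92 µM, single dose; Benchmarks: full inhibition S159A mutant plus DMSO, zero as sample-well median.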
rCAG binder conf: small molecules binding CAG repeat RNA – biochemical, fluorescence, confirmation; shares compounds with rCAG binder-1; r(CAG) RNA repeat, TO-PRO-1 dye displacement fluorescence; inhibition, % at 3 µM; 4,300 compounds, 70% hits; AID 652065, 2013;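 active = inhibition above a per-plate cutoff, the mean inhibition of sample wells plus 3 SD, cut at about 35% in these data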;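 also: loss of TO-PRO-1 fluorescence as compound displaces dye from 1x1 AA loop RNA; 0% = DMSO only wells and 100% = 100 µM mitoxantrone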
dCAG dye counter: displacement of TO-PRO-1 from CAG DNA duplex, counter-screen for rCAG RNA repeat binder project, biochemical, fluorescence, TO-PRO-1 dye, d(CAG) DNA oligo. shares compounds with rCAG binder-1. d(CAG) DNA oligo TO-PRO-1 dye displacement. inhibition, % at 3 µM. 4,300 compounds, 94% hits. AID 652068, 2013;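 active = inhibition above its plate's cutoff, the mean test-well inhibition plus 3 SD, cut at about 4.8% in these data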;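 also: 0% = DNA dye mix with DMSO and 100% = 100 µM mitoxantrone; hits displace the dye from DNA and so lower well fluorescence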
DNA CAG DR: inhibitors of DNA CAG/GTC TO-PRO-1 complex, dose response, counter-screen for rCAG RNA repeat binder project, biochemical, fluorescence, TO-PRO-1 dye | shares compounds with rCAG binder-1 | DNA CAG/GTC duplex TO-PRO-1 dye displacement fluorescence | IC50, µM | 250 compounds, 20% hits; in the data active = IC50 below about 10 µM
dCAG DNA bind: TO-PRO-1 dye complex inhibitors on d(CAG) DNA, dose response, counter-screen, biochemical, fluorescence, late stage; 30 compounds, 80% hits; d(CAG) DNA duplex TO-PRO-1 dye displacement; shares compounds with rCAG binder-1; IC50, µM
rCAG binder-2: molecules binding r(CAG) RNA repeats, late stage dose response, late-stage follow-up, biochemical, fluorescence, dose response, powder samples; shares compounds with rCAG binder-1; r(CAG) RNA TO-PRO-1 dye displacement; IC50, µM; 30 compounds, 100% hits; AID 720651, 2013
The depositor's hits bear a star; · = no result shown. Only some compounds are listed: those with a hit (about 3.5% of all), similar ones and a draw of the others. Unless noted, no rule for the calls is given here.

SMILES	PRMT1 inh	rCAG binder-1	TCR-CD3 inh	SIAE primary	HTRA1 inh	ABHD4 inh	rCAG binder conf	dCAG dye counter	others
Cc1cc(OCC(=O)NC(Cc2ccc(Cl)cc2)C(=O)O)c2c3c(c(=O)oc2c1)CCCC3 (stereo unspecified)	-2.2	63.2*	7.5	-6.1	-21.7	0.3	65.7*	26.6*
O=C(N/N=C/c1c(O)n(C2CCCCC2)c(=S)[nH]c1=O)c1ccccc1O	1.9	45.2*	13.0	5.0	34.9	23.3	90.3*	66.7*
Cc1cccc(N2C(=O)/C(=C/c3ccc(N4CCN(C)CC4)o3)C(=O)NC2=S)c1C	16.2	49.4*	-25.3	-23.9	-0.2	-29.5	54.6*	25.7*
CCCCN1C(=O)/C(=C/c2ccc(N(C)C)cc2)C(=O)N(Cc2ccco2)C1=O	6.4	54.4*	-40.2	-77.3	-68.6	-84.5	32.6	10.1*
O=C1NC(=O)N(Cc2ccccc2)C(=O)/C1=C\c1ccco1	17.4	47.9*	-17.0	-4.0	3.1	-23.3	34.8*	11.4*
COc1ccc(CN2C(=O)NC(=O)/C(=C/c3ccoc3)C2=O)cc1	-15.0	52.8*	-7.6	-9.4	-8.3	-38.2	45.0*	17.4*
CC(C)(C)Cc1nnc(NC(=O)COc2ccc(Cl)cc2Cl)o1	-0.5	·	·	-0.8	·	-2.1	·	·
COc1ccc(C(SCC(NC(=O)OCc2ccccc2)C(=O)O)c2ccc(OC)cc2)cc1 (stereo unspecified)	1.6	52.9*	-1.2	-2.2	-19.7	-6.5	52.5*	14.2*
Cc1ccc2nc(-c3ccc(CN4CCC(n5c(=O)[nH]c6cc(Cl)ccc65)CC4)cc3)c(-c3ccccc3)nc2c1	3.7	15.1	5.6	-21.6	·	-5.8	·	·
CCc1ccccc1N1C(=O)/C(=C/c2ccc(N3CCN(C)CC3)o2)C(=O)NC1=S	12.3	49.8*	-21.8	-19.2	-4.8	-31.6	48.4*	24.1*
O=C1NC(=O)N(c2ccccc2)C(=O)/C1=C\c1ccc([N+](=O)[O-])s1	11.9	43.2*	-18.8	-14.8	·	-4.8	45.3*	18.1*
COc1ccc(OC)c(N2C(=O)NC(=O)/C(=C\c3ccc([N+](=O)[O-])s3)C2=O)c1	27.7*	92.1*	-32.1	-7.9	31.0	-35.2	73.7*	33.9*
CC(=O)n1cc(C=C2C(=O)NC(=O)NC2=O)c2ccccc21	12.2	0.3	-3.0	-4.8	4.8	-3.4	·	·
N#CCC[C@@H]1CC[C@]2(CCCN(Cc3ccncc3)C2)O1	1.6	0.7	·	3.0	·	0.6	·	·
O=C(NCCN1CCC2(CC1)C(=O)NCN2c1ccccc1)c1ccc(F)c(F)c1	3.6	-2.7	-4.7	-0.8	·	6.4	·	·
CC(=O)N1c2ccccc2C(c2ccccc2)=NCC1C(=O)NC1CCCCC1 (stereo unspecified)	4.7	-0.7	·	-5.2	·	-2.2	·	·
C=CCn1c(O)c(C=Nc2ccc(F)cc2)c(=O)[nH]c1=O	6.7	0.7	0.1	-5.6	3.2	0.7	·	·
c1ccc(CCN2CCC3CCNC3C2)cc1 (stereo unspecified)	-3.6	1.1	3.0	2.3	·	-5.7	·	·
Cn1c(O)c(C=Nc2ccc(Br)cc2)c(=O)n(C)c1=O	2.5	-0.1	-2.0	2.2	6.3	-1.1	·	·
c1ccc(Cn2nnnc2C2CN=C(c3ccccc3)c3ccccc3N2)cc1 (stereo unspecified)	2.0	4.8	·	-1.1	·	-4.3	·	·
CCC(C)n1c(O)c(/C=N/N2CCOCC2)c(=O)[nH]c1=S (stereo unspecified)	-0.2	36.3*	6.1	3.1	1.8	-6.6	2.3	0.1
CC(C)c1ccc(-n2c(O)c(/C=N/NC(=O)c3ccccc3O)c(=O)[nH]c2=S)cc1	1.7	81.5*	-17.1	-50.2	18.3	26.0	78.1*	42.5*
CCOc1ccc(N2C(=O)NC(=O)/C(=C\c3ccccc3[N+](=O)[O-])C2=O)cc1	13.0	10.3	8.5	0.5	3.4	9.6	·	·
CCC(c1nnnn1C1CCCC1)N1CCC2(CC1)C(=O)NCN2c1ccccc1 (stereo unspecified)	-0.3	2.8	-2.6	5.1	·	-4.7	·	·
N#Cc1ccc(NC(=S)N2Cc3cc(Br)ccc3-n3nncc3C2)cc1	-3.2	10.9	8.6	0.9	·	-6.3	·	·
SMILES	PRMT1 inh	rCAG binder-1	TCR-CD3 inh	SIAE primary	HTRA1 inh	ABHD4 inh	rCAG binder conf	dCAG dye counter	others
O=C1NC(=O)N(Cc2ccco2)C(=O)/C1=C/c1cccn1CCOc1ccccc1Cl	21.9*	49.2*	-2.9	-23.9	-1.4	-12.6	11.3	5.7*
CC/C(=N\NC(=O)c1ccccc1O)c1c(O)n(C2CCCCC2)c(=O)[nH]c1=O	-0.8	59.2*	18.1	-6.5	36.0	16.6	72.0*	29.4*	DNA CAG DR=2.81*;dCAG DNA bind=2.38*;rCAG binder-2=0.993*
CC(C)n1c(=O)c(C=Nc2ccc(S(N)(=O)=O)cc2)c(O)n(Cc2ccco2)c1=O	2.5	34.6*	-12.3	-12.0	-1.1	-12.3	19.7	9.8*
CCOC(=O)CC[C@@H]1CC[C@]2(CCCN(Cc3ccncc3)C2)O1	1.6	-0.1	·	4.8	·	7.3	·	·
O=C1NC(=O)N(Cc2ccc(F)cc2)C(=O)/C1=C\C=C\c1ccco1	19.9	51.7*	-11.9	-10.2	0.6	-10.9	17.9	7.6*
CCN(CC)c1ccc(N=Cc2c(O)n(-c3ccc(Cl)cc3)c(=O)[nH]c2=O)cc1	9.6	4.5	3.2	-1.1	8.3	0.9	·	·
C=CCn1c(O)c(/C(C)=N/NC(=S)Nc2ccccc2)c(=O)[nH]c1=O	13.5	37.3*	1.7	2.9	-3.4	4.7	44.2*	13.2*
